Results on two compounds are retold here after publication PMC2948851 (European journal of pharmacology, 2010).

Type in all cases: cell-based
Assay [1] deals with human P2Y12 receptor R256Q/R265W double mutant (Homo sapiens, UniProt Q9H244, R256Q/R265W). Description: cAMP assay, CHO-K1 cells expressing R256Q/R265W double mutant P2Y12. On the technique in general: Changes in cAMP serve as a functional read-out for many G protein-coupled receptors.
Assay [2] deals with human P2Y12 receptor R265W mutant (Homo sapiens, UniProt Q9H244, R265W). Briefly: cAMP assay, CHO-K1 cells expressing R265W mutant P2Y12.
Sequence of human P2Y12 receptor R265W mutant (Q9H244 whole entry R265W): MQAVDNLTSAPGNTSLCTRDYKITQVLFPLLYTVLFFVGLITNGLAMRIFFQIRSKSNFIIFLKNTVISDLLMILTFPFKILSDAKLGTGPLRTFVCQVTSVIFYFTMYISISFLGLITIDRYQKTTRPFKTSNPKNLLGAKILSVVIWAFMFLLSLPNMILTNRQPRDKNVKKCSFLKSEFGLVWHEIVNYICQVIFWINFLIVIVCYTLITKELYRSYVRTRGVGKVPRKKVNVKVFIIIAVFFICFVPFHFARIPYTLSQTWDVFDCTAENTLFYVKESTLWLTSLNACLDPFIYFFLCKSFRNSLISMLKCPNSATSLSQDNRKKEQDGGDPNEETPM
For assay [3], the target named is human P2Y12 receptor F104S mutant (Homo sapiens, UniProt Q9H244, F104S). Briefly: cAMP assay, CHO-K1 cells expressing F104S mutant P2Y12.
Sequence of human P2Y12 receptor F104S mutant (Q9H244 whole entry F104S): as the sequence (Q9H244 whole entry R265W) above, with F104S, W265R counted along it
Assay [4] deals with human P2Y12 receptor S288P mutant (Homo sapiens, UniProt Q9H244, S288P). Description: cAMP assay, CHO-K1 cells expressing S288P mutant P2Y12.
Sequence of human P2Y12 receptor S288P mutant (Q9H244 whole entry S288P): as the sequence (Q9H244 whole entry R265W) above, with W265R, S288P counted along it
Assay [5] has as its target human P2Y12 receptor R256T mutant (Homo sapiens, UniProt Q9H244, R256T). Description: cAMP assay, CHO-K1 cells expressing R256T mutant P2Y12.
Assay [6] addresses human P2Y12 receptor R256Q mutant (Homo sapiens, UniProt Q9H244, R256Q). Briefly: cAMP assay, CHO-K1 cells expressing R256Q mutant P2Y12.
The target of assay [7] is human P2Y12 receptor H253S mutant (Homo sapiens, UniProt Q9H244, H253S). Description: cAMP assay, CHO-K1 cells expressing H253S mutant P2Y12.
Sequence of human P2Y12 receptor H253S mutant (Q9H244 whole entry H253S): as the sequence (Q9H244 whole entry R265W) above, with H253S, W265R counted along it
The target in assay [8] is human P2Y12 receptor Y109S mutant (Homo sapiens, UniProt Q9H244, Y109S). Description: cAMP assay, CHO-K1 cells expressing Y109S mutant P2Y12.
Sequence of human P2Y12 receptor Y109S mutant (Q9H244 whole entry Y109S): as the sequence (Q9H244 whole entry R265W) above, with Y109S, W265R counted along it
The target in assay [9] is human P2Y12 receptor F198P mutant (Homo sapiens, UniProt Q9H244, F198P). Description: cAMP assay, CHO-K1 cells expressing F198P mutant P2Y12.
Sequence of human P2Y12 receptor F198P mutant (Q9H244 whole entry F198P): as the sequence (Q9H244 whole entry R265W) above, with F198P, W265R counted along it
Assay [10] concerns the target human P2Y12 receptor wild-type (Homo sapiens, UniProt Q9H244). The gist of the method:
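CHO-K1 stably expressing N-terminally HA-tagged human P2Y12 (Ham's F-12, 10% FBS, 500 µg/ml hygromycin B); [3H]adenine-labelled overnight, 0.4 mM IBMX 10 min, then 20 µM forskolin with ADP (0.01–10 µM) and/or antagonist (0.001–1 µM, against 10 µM ADP) 5 min, 37°C. TCA stop; [3H]cAMP/([3H]ATP+[3H]cAMP) conversion, normalized to forskolin alone; IC50 calculated; mean ± S.E.M., n=3.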

Setting [11] is: CHO-K1, read-out: inhibition of cAMP at 10 μM ADP.

Marks after values point to notes of the source that are not given here.

Sequence of human P2Y12 receptor R256Q mutant (Q9H244 whole entry R256Q): as the sequence (Q9H244 whole entry R265W) above, with R256Q, W265R counted along it
Sequence of human P2Y12 receptor R256T mutant (Q9H244 whole entry R256T): as the sequence (Q9H244 whole entry R265W) above, with R256T, W265R counted along it
Sequence of human P2Y12 receptor R256Q/R265W double mutant (Q9H244 whole entry R256Q/R265W): as the sequence (Q9H244 whole entry R265W) above, with R256Q counted along it
Sequence of human P2Y12 receptor wild-type (Q9H244 whole entry): as the sequence (Q9H244 whole entry R265W) above, with W265R counted along it

For the compound `Nc1ncnc2c1ncn2[C@@H]1O[C@H](COP(=O)(O)OP(=O)(O)O)[C@@H](O)[C@H]1O` [ADP, Adenosine diphosphate], the IC50 (usually the concentration that inhibits the measured activity by half) was 6460 ± 190 nM in assay [1]; 450 ± 210 nM in assay [2]; 60 ± 10 nM in [3]; 40 ± 10 nM in assay [4]; 290 ± 50 nM in assay [5]; 570 ± 30 nM in [6]. In addition, the IC50 stood at 350 ± 210 nM in assay [7], 170 ± 90 nM in [8], 150 ± 50 nM in assay [9] and 250 ± 40 nM in assay [10]. The “Max. inhibition by ADP (% of control)” value is given as 56.68 ± 6.32 ^a (3) % of control in assay [1] (R256QR265W construct, CHO-K1, 20 μM forskolin, cAMP); 58.01 ± 3.08 ^a (3) % of control in assay [2] (R265W construct, CHO-K1, 20 μM forskolin, cAMP); 77.7 ± 1.12 (3) % of control in assay [3] (F104S construct, CHO-K1, 20 μM forskolin, cAMP); 68.89 ± 6.24 (3) % of control in [4] (S288P construct, CHO-K1, 20 μM forskolin, cAMP); 79.53 ± 4.83 (3) % of control in assay [5] (R256T construct, CHO-K1, 20 μM forskolin, cAMP); 75.32 ± 6.91 (3) % of control in [6] (R256Q construct, CHO-K1, 20 μM forskolin, cAMP). Also, the “Max. inhibition by ADP (% of control)” value in assay [7] (H253S construct, CHO-K1, 20 μM forskolin, cAMP) was 62.21 ± 1.93 (3) % of control; in [8] (Y109S construct, CHO-K1, 20 μM forskolin, cAMP), 31.96 ± 0.15 ^b (3) % of control; in [9] (F198P construct, CHO-K1, 20 μM forskolin, cAMP), 40.37 ± 10.64 ^b(3) % of control; in assay [10] (Wild-type construct, CHO-K1, 20 μM forskolin, cAMP) it was 85.37 ± 2.14 (3) % of control. The inhibition – broadly, the change of the read-out against control, counted positive when it falls – at 10 µM in [2] (setting [11]) is roughly 60%; in assay [7] (setting [11]), roughly 60%; in assay [8] (CHO-K1, read-out: cAMP inhibition at 10 μM ADP), roughly 20%; in [9] (CHO-K1, read-out: maximal inhibition of cAMP level at 10 μM ADP) it was roughly 40%; in assay [10] (CHO-K1, read-out: cAMP inhibition at 10 μM ADP, wild-type, 10 μM ADP), roughly 85%. The “increase of potency of activation by ADP vs wild-type” value in assay [3] (F104S vs wild-type) is listed as 5 fold. Moreover, the “left shift of ADP concentration curve vs wild-type” value in [4] (S288P vs wild-type) is recorded as “about 4 fold”.
`CSCCNc1nc(SCCC(F)(F)F)nc2c1ncn2[C@@H]1O[C@H](COP(=O)(O)OP(=O)(O)C(Cl)(Cl)P(=O)(O)O)[C@@H](O)[C@H]1O` [AR-C69931MX]: the “shift of AR-C69931MX concentration curve vs wild-type” value in [1] (R256QR265W, in the presence of 10 μM ADP) is given as “leftward shift”; in assay [2] (R265W, in the presence of 10 μM ADP, compared to R256Q and R256T) it was “even more leftward shift”; in assay [5] (R256T, in the presence of 10 μM ADP) it was “significant left shift”; in assay [6] (R256Q, in the presence of 10 μM ADP), “leftward shift”. Moreover, the “AR-C69931MX concentration enough to block ADP-induced activation” value in [2] (R265W, 10 μM ADP) is recorded as 30 nM. Besides, the “AR-C69931MX concentration enough to block ADP (10 μM)-induced activation” value in assay [5] (R256T, 10 μM ADP) stood at 100 nM. Also, in [10] (wild-type, 10 nM AR-C69931MX, 10 μM ADP), the “antagonism effect of AR-C69931MX at 10 nM” value is given as “did not occur”. Further, the “AR-C69931MX concentration required to completely inhibit 10 μM ADP-induced inhibition of cAMP” value in assay [10] (wild-type, 10 μM ADP) stood at 1 µM.
